What was measured:
Lethal factor [1] = target: T1, Lethal factor (Bacillus anthracis, UniProt P15917); assay: Inhibition of Bacillus anthracis lethal factor assessed as MCA-KKVYPYPME[dnp]K amide cleavage after 30 mins by fluorescence plate reader analysis
T1 sequence (P15917 whole entry): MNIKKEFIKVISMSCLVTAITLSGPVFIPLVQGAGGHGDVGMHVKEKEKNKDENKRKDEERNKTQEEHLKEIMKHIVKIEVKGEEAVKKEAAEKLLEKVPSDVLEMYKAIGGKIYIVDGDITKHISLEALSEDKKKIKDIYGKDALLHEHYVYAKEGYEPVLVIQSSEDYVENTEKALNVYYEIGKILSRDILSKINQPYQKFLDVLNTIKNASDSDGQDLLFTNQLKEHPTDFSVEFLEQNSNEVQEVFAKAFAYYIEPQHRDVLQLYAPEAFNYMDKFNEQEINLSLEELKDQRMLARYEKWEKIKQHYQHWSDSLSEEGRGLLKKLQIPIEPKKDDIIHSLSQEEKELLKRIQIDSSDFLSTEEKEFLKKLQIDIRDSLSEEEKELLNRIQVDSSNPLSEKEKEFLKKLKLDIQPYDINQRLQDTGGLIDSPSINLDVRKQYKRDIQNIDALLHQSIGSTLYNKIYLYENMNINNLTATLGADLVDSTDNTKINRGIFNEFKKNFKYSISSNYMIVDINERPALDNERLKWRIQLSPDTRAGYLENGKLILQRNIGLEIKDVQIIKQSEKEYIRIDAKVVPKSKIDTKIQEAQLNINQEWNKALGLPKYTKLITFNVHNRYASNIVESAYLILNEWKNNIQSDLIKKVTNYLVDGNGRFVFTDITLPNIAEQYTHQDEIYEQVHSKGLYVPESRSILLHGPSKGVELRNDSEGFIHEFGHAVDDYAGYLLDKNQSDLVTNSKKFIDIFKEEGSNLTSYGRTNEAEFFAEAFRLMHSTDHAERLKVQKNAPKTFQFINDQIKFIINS

[2] = target: Botulinum neurotoxin type A (Clostridium botulinum, UniProt P0DPI0); assay: Inhibition of Clostridium bolulinum BoNT/A assessed as cleavage of MOCAc-Lys-Lys-Val-Tyr-Pro-Tyr-Pro-Met-Glu-Lys(Dnp)-NH2 after 40 mins by FRET assay
Sequence of Botulinum neurotoxin type A (P0DPI0 2-448 limits assumed): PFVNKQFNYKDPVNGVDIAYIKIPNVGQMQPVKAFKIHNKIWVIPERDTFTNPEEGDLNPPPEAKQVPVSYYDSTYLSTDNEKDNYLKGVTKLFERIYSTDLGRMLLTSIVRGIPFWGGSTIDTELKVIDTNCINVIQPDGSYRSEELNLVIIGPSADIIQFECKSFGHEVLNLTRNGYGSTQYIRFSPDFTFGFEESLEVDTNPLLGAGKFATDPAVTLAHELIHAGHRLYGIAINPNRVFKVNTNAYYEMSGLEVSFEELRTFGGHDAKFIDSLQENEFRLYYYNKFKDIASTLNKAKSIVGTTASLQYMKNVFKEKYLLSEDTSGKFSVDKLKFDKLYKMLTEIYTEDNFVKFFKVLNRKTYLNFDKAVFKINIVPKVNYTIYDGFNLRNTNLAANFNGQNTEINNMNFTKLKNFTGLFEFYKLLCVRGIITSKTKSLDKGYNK
Method in brief: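 BoNT/A light chain (2 nM) in a 96-well FRET format. Reactions were stopped with acetic acid to 0.5% and cleaved-substrate fluorescence read at 485 nm with excitation at 398 nm. The same format served for IC50 and mechanism kinetics.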

[3] = target: Matrix metalloproteinase-9 (Homo sapiens, UniProt P14780); assay: Inhibition of human MMP-9 after 60 mins by FRET assay
Sequence of Matrix metalloproteinase-9 (P14780 whole entry): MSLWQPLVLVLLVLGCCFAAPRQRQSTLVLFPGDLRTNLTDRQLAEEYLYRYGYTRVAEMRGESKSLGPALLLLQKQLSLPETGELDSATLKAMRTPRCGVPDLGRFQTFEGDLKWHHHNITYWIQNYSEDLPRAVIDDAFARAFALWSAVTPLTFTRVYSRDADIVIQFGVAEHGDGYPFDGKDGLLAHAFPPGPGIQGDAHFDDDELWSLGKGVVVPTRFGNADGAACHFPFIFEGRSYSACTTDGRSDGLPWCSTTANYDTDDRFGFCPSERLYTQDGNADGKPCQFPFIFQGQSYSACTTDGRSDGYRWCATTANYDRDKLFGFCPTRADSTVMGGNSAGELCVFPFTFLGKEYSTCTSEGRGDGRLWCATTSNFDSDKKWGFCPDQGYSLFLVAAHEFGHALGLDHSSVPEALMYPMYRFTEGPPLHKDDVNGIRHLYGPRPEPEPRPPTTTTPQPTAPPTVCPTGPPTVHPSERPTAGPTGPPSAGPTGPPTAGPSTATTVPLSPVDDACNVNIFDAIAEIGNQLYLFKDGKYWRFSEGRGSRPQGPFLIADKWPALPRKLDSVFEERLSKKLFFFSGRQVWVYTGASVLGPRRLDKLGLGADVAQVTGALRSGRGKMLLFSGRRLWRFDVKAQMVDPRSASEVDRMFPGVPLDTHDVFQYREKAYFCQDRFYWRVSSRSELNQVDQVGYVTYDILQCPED
Method in brief: (§1)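 MMP-1 (38 nM) or MMP-9 (13 nM) with 50 fluorogenic substrate in 50 mM MOPS pH 6.0 and 0.05% NP-40, 37 °C for 60 min (linear range 90 min). Stopped with acetic acid (0.5% final); emission at 440 nm, excitation at 340 nm.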

Interstitial collagenase = target: T2, Interstitial collagenase (Homo sapiens, UniProt P03956); assay: Inhibition of human MMP-1 after 60 mins by FRET assay; method in brief: as §1
T2 sequence (P03956 whole entry): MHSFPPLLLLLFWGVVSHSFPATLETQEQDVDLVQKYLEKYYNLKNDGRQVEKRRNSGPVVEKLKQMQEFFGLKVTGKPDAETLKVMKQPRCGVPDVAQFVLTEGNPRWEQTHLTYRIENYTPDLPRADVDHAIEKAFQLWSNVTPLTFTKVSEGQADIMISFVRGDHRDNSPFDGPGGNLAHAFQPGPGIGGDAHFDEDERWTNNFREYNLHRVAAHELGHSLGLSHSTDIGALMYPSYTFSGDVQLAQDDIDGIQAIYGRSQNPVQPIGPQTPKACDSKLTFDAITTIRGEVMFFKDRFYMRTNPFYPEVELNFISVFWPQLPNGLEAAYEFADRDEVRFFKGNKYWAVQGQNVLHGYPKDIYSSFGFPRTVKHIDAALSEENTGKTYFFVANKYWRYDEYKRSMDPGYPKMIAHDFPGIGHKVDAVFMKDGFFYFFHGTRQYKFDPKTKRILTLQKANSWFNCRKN

Lethal factor [4] = target: T1, Lethal factor; assay: Inhibition of Bacillus anthracis lethal factor
Method in brief: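 FRET-based assay: LF cleaves a SNAP-derived fluorogenic peptide, and cleavage is read as a change in fluorescence.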

| SMILES | IC50 (Lethal factor [1]) [µM] | IC50 [2] [µM] | IC50 [3] [µM] | IC50 (Interstitial collagenase) [µM] | Ki (Lethal factor [4]) [µM] | IC50 (Lethal factor [4]) [µM] |
| --- | --- | --- | --- | --- | --- | --- |
| COc1ccccc1CC(=O)Nc1ccc2nc(C)cc(N)c2c1 | > 100 | > 100 | – | – | – | – |
| Cc1cc(N)c2cc(NC(=O)Cc3ccccc3Cl)ccc2n1 | > 100 | > 100 | – | – | – | – |
| COc1ncccc1CCC(=O)Nc1ccc2nc(C)cc(N)c2c1 | 41 | > 100 | > 100 | > 100 | – | – |
| COc1ccncc1CCC(=O)Nc1ccc2nc(C)cc(N)c2c1 | > 50 | > 100 | – | – | – | – |
| COc1ccsc1CCC(=O)Nc1ccc2nc(C)cc(N)c2c1 | > 100 | > 100 | – | – | – | – |
| Cc1cc(N)c2cc(NC(=O)Nc3ccc4c(c3)OCO4)ccc2n1 | > 100 | 41 | – | – | – | – |
| Cc1cc(N)c2cc(NC(=O)Nc3ccc(-c4ccccc4)cc3)ccc2n1 | 79 | 79 | – | – | – | – |
| COc1ccc(NC(=O)Nc2ccc3nc(C)cc(N)c3c2)cc1 | > 100 | 41 | – | – | – | – |
| CCOC(=O)c1ccc(NC(=O)Nc2ccc3nc(C)cc(N)c3c2)cc1 | 87 | 51 | – | – | – | – |
| Cc1cc(N)c2cc(NC(=O)Nc3ccc(F)cc3)ccc2n1 | 95 | 32 | – | – | – | – |
| Cc1cc(N)c2cc(NC(=O)Nc3ccc(C(C)C)cc3)ccc2n1 | 83 | 62 | – | – | – | – |
| Cc1cc(N)c2cc(NC(=O)Nc3ccc(C(=O)c4ccccc4)cc3)ccc2n1 | 26 | 67 | > 100 | > 100 | – | – |
| Cc1cc(N)c2cc(NC(=O)NCc3ccccc3Cl)ccc2n1 | 61 | > 100 | – | – | – | – |
| COc1ccccc1CNC(=O)Nc1ccc2nc(C)cc(N)c2c1 | > 100 | > 100 | – | – | – | – |
| Cc1cc(N)c2cc(NC(=O)c3cccc(-c4ccc(N(C)C)cc4)c3)ccc2n1 | – | 69 | > 100 | – | – | – |
| COc1ccc(/C=C/C(=O)Nc2ccc3nc(C)cc(N)c3c2)cc1 | 55 | > 100 | – | – | – | – |
| Cc1cc(N)c2cc(NC(=O)COc3ccc(OCc4ccccc4)cc3)ccc2n1 | 33 | > 100 | > 100 | > 100 | – | – |
| Cc1cc(N)c2cc(NC(=O)Cc3ccccc3)ccc2n1 | > 100 | > 100 | – | – | – | – |
| Cc1cc(N)c2cc(NC(=O)Cc3ccc4c(c3)OCO4)ccc2n1 | > 100 | > 100 | – | – | – | – |
| Cc1cc(N)c2cc(NC(=O)c3ccc(-c4cnc5ccccc5c4)cc3)ccc2n1 | 3 | > 100 | 11 | 78 | – | – |

| SMILES | IC50 (Lethal factor [1]) [µM] | IC50 [2] [µM] | IC50 [3] [µM] | IC50 (Interstitial collagenase) [µM] | Ki (Lethal factor [4]) [µM] | IC50 (Lethal factor [4]) [µM] |
| --- | --- | --- | --- | --- | --- | --- |
| Cc1cc(N)c2cc(NC(=O)c3ccc(-c4cncc5ccccc45)cc3)ccc2n1 | 13 | 65 | 9.4 | > 100 | – | – |
| Cc1cc(N)c2cc(NC(=O)c3ccc(-c4cccc5ncccc45)cc3)ccc2n1 | 10 | 34 | – | – | – | – |
| Cc1cc(N)c2cc(NC(=O)c3ccc(-c4cccc5cccnc45)cc3)ccc2n1 | 11 | 65 | 17 | > 100 | – | – |
| Cc1cc(N)c2cc(NC(=O)c3cccc(-c4ccc5ncccc5c4)c3)ccc2n1 | 4.6 | 26 | > 100 | > 100 | – | – |
| Cc1cc(N)c2cc(NC(=O)c3cccc(-c4cnc5ccccc5c4)c3)ccc2n1 | 5.7 | 45 | 16 | > 100 | – | – |
| Cc1cc(N)c2cc(NC(=O)c3cccc(-c4cncc5ccccc45)c3)ccc2n1 | 21 | > 100 | 48 | 50 | – | – |
| Cc1cc(N)c2cc(NC(=O)c3cccc(-c4cccc5ncccc45)c3)ccc2n1 | 33 | 68 | 50 | 65 | – | – |
| Cc1cc(N)c2cc(NC(=O)c3cccc(-c4cccc5cccnc45)c3)ccc2n1 | 36 | 79 | > 100 | > 100 | – | – |
| COc1ccc(CCC(=O)Nc2ccc3nc(C)cc(N)c3c2)cc1 | > 100 | > 100 | – | – | – | – |
| COc1cccc(CCC(=O)Nc2ccc3nc(C)cc(N)c3c2)c1 | > 100 | > 100 | – | – | – | – |
| COc1ccc(OC)c(CCC(=O)Nc2ccc3nc(C)cc(N)c3c2)c1 | > 100 | > 100 | – | – | – | – |
| COc1cccc(CCC(=O)Nc2ccc3nc(C)cc(N)c3c2)c1OC | > 100 | > 100 | – | – | – | – |
| Cc1cc(N)c2cc(NC(=O)CCc3ccccc3OC(=O)c3ccccc3)ccc2n1 | > 100 | > 100 | – | – | – | – |
| Cc1cc(N)c2cc(NC(=O)CCc3ccccc3Cl)ccc2n1 | > 100 | > 100 | – | – | – | – |
| Cc1cc(N)c2cc(NC(=O)CCc3ccccc3C)ccc2n1 | > 100 | > 100 | – | – | – | – |
| Cc1cc(N)c2cc(NC(=O)CCc3ccccc3C(F)(F)F)ccc2n1 | 38 | > 100 | > 100 | > 100 | – | – |
| Cc1cc(N)c2cc(NC(=O)CCc3ccc(F)cc3)ccc2n1 | > 100 | > 100 | – | – | – | – |
| COc1ccccc1/C=C/C(=O)Nc1ccc2nc(C)cc(N)c2c1 | 46 | > 100 | > 100 | > 100 | – | – |
| COc1ccc(Br)cc1CCC(=O)Nc1ccc2nc(C)cc(N)c2c1 | > 100 | > 100 | – | – | – | – |
| COc1ccc(Cl)cc1CCC(=O)Nc1ccc2nc(C)cc(N)c2c1 | > 100 | > 100 | – | – | – | – |

| SMILES | IC50 (Lethal factor [1]) [µM] | IC50 [2] [µM] | IC50 [3] [µM] | IC50 (Interstitial collagenase) [µM] | Ki (Lethal factor [4]) [µM] | IC50 (Lethal factor [4]) [µM] |
| --- | --- | --- | --- | --- | --- | --- |
| COc1cc(Cl)ccc1CCC(=O)Nc1ccc2nc(C)cc(N)c2c1 | 78 | > 100 | – | – | – | – |
| COc1cc(Br)ccc1CCC(=O)Nc1ccc2nc(C)cc(N)c2c1 | 58 | > 100 | – | – | – | – |
| CCOc1ccccc1CCC(=O)Nc1ccc2nc(C)cc(N)c2c1 | > 100 | > 100 | – | – | – | – |
| CCCOc1ccccc1CCC(=O)Nc1ccc2nc(C)cc(N)c2c1 | > 100 | > 100 | – | – | – | – |
| O=C(N/N=C/c1cc([N+](=O)[O-])ccc1O)c1ccc(O)c(O)c1 | – | – | – | – | 1.1 | – |
| Cc1cc(=S)c(O)c(C(=S)NCc2ccc(-c3ccccc3)cc2)o1 | – | – | – | – | – | 14 |
| CNC(=O)[C@@H](CCc1ccccc1)NC(=O)[C@@H](CC(=O)NO)CC(C)C | – | – | – | – | – | 7 |
| Cc1cc(N)c2cc(NC(=O)c3ccc(Oc4ccccc4)cc3)ccc2n1 | 70 | > 100 | > 100 | > 100 | – | – |
| Cc1cc(N)c2cc(NC(=O)c3cccc(C(=O)c4ccccc4)c3)ccc2n1 | 73 | > 100 | – | – | – | – |
| Cc1cc(N)c2cc(NC(=O)c3cccnc3)ccc2n1 | > 100 | > 100 | – | – | – | – |
| Cc1cc(N)c2cc(NC(=O)c3ccco3)ccc2n1 | > 100 | 47 | – | – | – | – |
| Cc1cc(N)c2cc(NC(=O)c3cccc(N(C)C)c3)ccc2n1 | > 100 | > 100 | – | – | – | – |
| Cc1cc(N)c2cc(NC(=O)c3ccc(N4CCOCC4)cc3)ccc2n1 | > 100 | 27 | – | – | – | – |
| Cc1cc(N)c2cc(NC(=O)c3cc4ccccc4o3)ccc2n1 | 90 | > 100 | – | – | – | – |
| COc1ccc2[nH]c(C(=O)Nc3ccc4nc(C)cc(N)c4c3)cc2c1 | 44 | 35 | > 100 | – | – | – |
| Cc1cc(N)c2cc(NC(=O)c3ccc(-c4ccccc4)cc3)ccc2n1 | 48 | > 100 | > 100 | – | – | – |
| Cc1cc(N)c2cc(NC(=O)c3ccc(-c4cccnc4)cc3)ccc2n1 | 43 | 23 | > 100 | – | – | – |
| Cc1cc(N)c2cc(NC(=O)CCc3ccccc3)ccc2n1 | > 100 | > 100 | – | – | – | – |
| Cc1cc(N)c2cc(NC(=O)Nc3ccc4nc(C)cc(N)c4c3)ccc2n1 [AMINOQUINURIDE] | 3.2 | 7.2 | 100 | 31 | – | – |

From ChEMBL document CHEMBL3098056, “Small molecule inhibitors of anthrax lethal factor toxin” (Bioorg Med Chem, 2014)
